# Assay results reported in ChEMBL document CHEMBL3797060, “Discovery of 5-Chloro-1-(5-chloro-2-(methylsulfonyl)benzyl)-2-imino-1,2-dihydropyridine-3-carboxamide (TAK-259) as a Novel, Selective, and Orally Active α1D Adrenoceptor Antagonist with Antiurinary Frequency Effects: Reducing Human Ether-a-go-go-Related Gene (hERG) Liabilities” (J Med Chem, 2016).
# pKi: −log10 of the molar value.
# Tests used:
# [1] = molecular target: T1, Alpha-1D adrenergic receptor (Homo sapiens, UniProt P25100); experiment: Displacement of 7-methoxy-[3H]-prazosin from human alpha1D adrenergic receptor expressed in CHO-K1 cell membranes incubated for 60 mins by liquid scintillation counting analysis
# T1 sequence (P25100 whole entry): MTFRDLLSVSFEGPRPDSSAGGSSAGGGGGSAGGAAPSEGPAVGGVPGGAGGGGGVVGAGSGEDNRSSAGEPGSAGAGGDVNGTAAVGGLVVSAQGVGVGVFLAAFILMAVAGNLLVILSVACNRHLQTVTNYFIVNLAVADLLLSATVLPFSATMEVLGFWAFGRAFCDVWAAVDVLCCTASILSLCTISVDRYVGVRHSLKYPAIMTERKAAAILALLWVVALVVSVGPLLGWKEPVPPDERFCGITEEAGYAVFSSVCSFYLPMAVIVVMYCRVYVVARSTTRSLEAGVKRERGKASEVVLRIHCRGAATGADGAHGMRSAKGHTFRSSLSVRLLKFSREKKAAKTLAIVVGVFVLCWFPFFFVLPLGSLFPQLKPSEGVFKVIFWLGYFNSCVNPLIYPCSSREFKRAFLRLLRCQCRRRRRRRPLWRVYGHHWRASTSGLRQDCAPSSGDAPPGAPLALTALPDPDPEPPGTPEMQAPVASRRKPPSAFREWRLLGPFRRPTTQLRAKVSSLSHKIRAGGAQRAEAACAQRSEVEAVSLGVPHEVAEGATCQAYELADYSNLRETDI
# Procedure, shortened: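 CHO-K1 stable-line membranes (10 µg protein), 2.5 nmol/L ligand, Tris-HCl pH 7.5 with MgCl2, EDTA and 0.5% BSA, 12 compound concentrations, room temperature. Filtered and counted; nonspecific binding with 10 µmol/L phentolamine. IC50 by logistic regression, converted to Ki by Cheng-Prusoff with Kd 0.93 (α1A), 0.35 (α1B), 0.26 (α1D) nmol/L. Triplicate mean, 95% CI.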
# hERG (KCNH2) = hERG (KCNH2) (Homo sapiens, UniProt Q12809); experiment: Inhibition of human ERG channel expressed in CHO cells assessed as peak tail current at 10 uM incubated for 5 mins by patch-clamp assay; type: cell-based; conditions: CHO cells expressing human ERG channel
# Sequence of hERG (KCNH2) (Q12809 whole entry): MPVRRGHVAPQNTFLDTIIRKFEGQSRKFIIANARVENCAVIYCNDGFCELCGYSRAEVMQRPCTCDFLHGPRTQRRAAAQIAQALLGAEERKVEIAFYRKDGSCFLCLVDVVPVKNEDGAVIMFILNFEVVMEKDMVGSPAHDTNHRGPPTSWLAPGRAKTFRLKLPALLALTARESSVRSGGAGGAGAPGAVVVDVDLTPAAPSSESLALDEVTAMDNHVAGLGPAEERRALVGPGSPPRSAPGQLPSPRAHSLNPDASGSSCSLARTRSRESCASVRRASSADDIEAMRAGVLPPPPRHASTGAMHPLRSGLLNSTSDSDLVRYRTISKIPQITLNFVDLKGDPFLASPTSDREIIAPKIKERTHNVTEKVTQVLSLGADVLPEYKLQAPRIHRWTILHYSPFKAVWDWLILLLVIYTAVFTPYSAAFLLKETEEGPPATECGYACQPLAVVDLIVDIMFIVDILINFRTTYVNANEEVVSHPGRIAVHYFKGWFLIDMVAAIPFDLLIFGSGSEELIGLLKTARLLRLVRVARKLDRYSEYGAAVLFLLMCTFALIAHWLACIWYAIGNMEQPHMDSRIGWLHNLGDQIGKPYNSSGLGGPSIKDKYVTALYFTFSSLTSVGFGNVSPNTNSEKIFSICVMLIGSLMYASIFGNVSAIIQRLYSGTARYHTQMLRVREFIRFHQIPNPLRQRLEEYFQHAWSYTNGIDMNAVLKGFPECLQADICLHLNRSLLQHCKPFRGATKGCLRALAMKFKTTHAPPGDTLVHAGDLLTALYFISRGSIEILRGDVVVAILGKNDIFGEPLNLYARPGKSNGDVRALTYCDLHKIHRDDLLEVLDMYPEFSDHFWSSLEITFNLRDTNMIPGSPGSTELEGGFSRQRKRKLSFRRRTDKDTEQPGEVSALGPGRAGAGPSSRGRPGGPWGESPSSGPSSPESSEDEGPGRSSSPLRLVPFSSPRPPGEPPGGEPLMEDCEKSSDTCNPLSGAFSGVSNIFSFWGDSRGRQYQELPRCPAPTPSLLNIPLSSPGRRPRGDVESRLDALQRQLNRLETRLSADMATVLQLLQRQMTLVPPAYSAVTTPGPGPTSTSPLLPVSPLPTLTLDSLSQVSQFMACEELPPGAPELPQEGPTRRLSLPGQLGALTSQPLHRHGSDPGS
# Procedure, shortened: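 CHO cells stably expressing hERG, grown at 32 °C, 5% CO2 in Ham's F-12 with 10% FBS and 500 µg/mL Geneticin. Population patch clamp with PBS (Ca/Mg) outside, KCl/MgCl2/EGTA/HEPES pH 7.3 inside, amphotericin B perforation. Holding −80 mV, step to 40 mV 2 s, then −50 mV 2 s. Peak tail current taken before and after 5 min compound exposure, inhibition = 100 − post/pre×100, n = 3 or 4.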
# Homo sapiens [2] = species: Homo sapiens; experiment: Selectivity ratio of Ki for human alpha1A adrenergic receptor to Ki for human alpha1D adrenergic receptor
# Procedure, shortened: (§1)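 Membranes from CHO-K1 cells stably expressing human α1A, α1B or α1D receptors (10 µg protein) incubated 60 min at room temperature with 2.5 nmol/L 7-methoxy[3H]-prazosin and 12 compound concentrations in Tris-HCl pH 7.5 buffer with MgCl2, EDTA, 0.5% BSA. Bound counts taken after filtration; nonspecific binding defined with 10 µmol/L phentolamine.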
# Homo sapiens [3] = species: Homo sapiens; experiment: Selectivity ratio of Ki for human alpha1B adrenergic receptor to Ki for human alpha1D adrenergic receptor; procedure, shortened: as §1
SMILES,pKi [1],also measured
N=c1c(C(N)=O)cc(Cl)cn1Cc1ccc(Cl)cc1,7.64,–
N=c1c(C(N)=O)cc(Cl)cn1Cc1ccco1,6.80,–
N=c1c(C(N)=O)cc(Cl)cn1Cc1ccc(C(N)=O)c(Cl)c1,7.19,"inhibition at 5 min, 10 µM (hERG (KCNH2)): 10%"
N=c1c(C(N)=O)cc(Cl)cn1CCCc1ccccc1,7.27,–
N=c1c(C(N)=O)cc(Cl)cn1Cc1cccnc1,6.60,–
CC(C)(C)Cn1cc(Cl)cc(C(N)=O)c1=N,6.09,–
NC(=O)c1cc(Cl)cn(Cc2ccccc2)c1=O,< 6.03,–
COc1cccc(Cn2cc(Cl)cc(C(N)=O)c2=N)c1,8.06,–
N=c1c(C(N)=O)cc(Cl)cn1Cc1ccccc1Cl,7.41,–
CCOc1ccccc1OCCN[C@H](C)Cc1ccc(OC)c(S(N)(=O)=O)c1,–,Ratio Ki (Homo sapiens [2]): 0.7; Ratio Ki (Homo sapiens [3]): 11
N#Cc1cc(Cl)cc(Cn2cc(Cl)cc(C(N)=O)c2=N)c1,9.07,"inhibition at 5 min, 10 µM (hERG (KCNH2)): 71%"
N#Cc1ccc(Cn2cc(Cl)cc(C(N)=O)c2=N)cc1Cl,7.96,"inhibition at 5 min, 10 µM (hERG (KCNH2)): 74%"
N=c1c(C(N)=O)cc(Cl)cn1Cc1ccccn1,6.38,–
N#Cc1ccc(Cl)cc1Cn1cc(Cl)cc(C(N)=O)c1=N,8.07,"inhibition at 5 min, 10 µM (hERG (KCNH2)): 59%"
N=c1c(C(N)=O)cc(Cl)cn1Cc1cccc(C(N)=O)c1,7.59,–
N=c1c(C(N)=O)cccn1Cc1ccccc1,6.06,–
CCNC(=O)c1cc(Cl)cn(Cc2ccccc2)c1=N,< 6.03,–
CS(=O)(=O)c1cc(Cl)cc(Cn2cc(Cl)cc(C(N)=O)c2=N)c1,8.32,"inhibition at 5 min, 10 µM (hERG (KCNH2)): 14%"
